Reference: ChEMBL document CHEMBL4145441, “Discovery of N-(5-((5-chloro-4-((2-(isopropylsulfonyl)phenyl)amino)pyrimidin-2-yl)amino)-4-methoxy-2-(4-methyl-1,4-diazepan-1-yl)phenyl)acrylamide (CHMFL-ALK/EGFR-050) as a potent ALK/EGFR dual kinase inhibitor capable of overcoming a variety of ALK/EGFR associated drug resistant mutants in NSCLC” (Eur J Med Chem, 2017)

How the values were obtained:
NCI-H1975 [1] = test: Growth inhibition of human NCI-H1975 cells after 72 hrs by CellTiter-Glo assay; assay type: functional; conditions: NCI-H1975, 72 h
In short: (§1)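 Antiproliferative GI50 against H1975 and H3122 cells; each GI50 value obtained from triplicate testing.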

NCI-H3122 [2] = test: Growth inhibition of human NCI-H3122 cells after 72 hrs by CellTiter-Glo assay; assay type: functional; conditions: NCI-H3122, 72 h; in short: as §1
[3] = test system: Epidermal growth factor receptor (Homo sapiens), P00533 [L858R,T790M]; test: Inhibition of full length EGFR L858R/T790M mutant (unknown origin) expressed in mouse BAF3 cells assessed as decrease in cell proliferation after 72 hrs by CellTiter-Glo assay; assay type: cell-based
[4] = test system: Epidermal growth factor receptor (Homo sapiens), P00533 [C797S]; test: Inhibition of TEL-fused EGFR C797S mutant (unknown origin) expressed in mouse BAF3 cells assessed as decrease in cell proliferation after 72 hrs by CellTiter-Glo assay; assay type: cell-based
PC-9 = test: Antiproliferative activity against human PC9 cells harboring EGFR del19 mutant after 72 hrs by CellTiter-Glo assay; assay type: functional; conditions: PC-9, 72 h
A549 = test: Antiproliferative activity against human A549 cells harboring wild-type EGFR after 72 hrs by CellTiter-Glo assay; assay type: functional; conditions: A549, 72 h
[5] = test system: Epidermal growth factor receptor (Homo sapiens), P00533 [L858R,T790M,C797S]; test: Inhibition of full length EGFR L858R/T790M/C797S mutant (unknown origin) expressed in mouse BAF3 cells assessed as decrease in cell proliferation after 72 hrs by CellTiter-Glo assay; assay type: cell-based
NCI-H1355 = test: Antiproliferative activity against human NCI-H1355 cells harboring wild-type EGFR after 72 hrs by CellTiter-Glo assay; assay type: functional; conditions: NCI-H1355, 72 h
[6] = Antiproliferative activity against CHL cells after 72 hrs by CellTiter-Glo assay; assay type: cell-based, Cricetulus griseus; conditions: chinese hamster
[7] = test system: Epidermal growth factor receptor (Homo sapiens), P00533 [L858R]; test: Inhibition of full length EGFR L858R mutant (unknown origin) expressed in mouse BAF3 cells assessed as decrease in cell proliferation after 72 hrs by CellTiter-Glo assay; assay type: cell-based
[8] = target: T1, Epidermal growth factor receptor (Homo sapiens, UniProt P00533); test: Inhibition of TEL-fused EGFR (unknown origin) expressed in mouse BAF3 cells assessed as decrease in cell proliferation after 72 hrs by CellTiter-Glo assay; assay type: cell-based
NCI-H2122 = test: Antiproliferative activity against human NCI-H2122 cells harboring wild-type EGFR after 72 hrs by CellTiter-Glo assay; assay type: functional; conditions: NCI-H2122, 72 h
[9] = test system: Epidermal growth factor receptor (Homo sapiens), P00533 [T790M]; test: Inhibition of TEL-fused EGFR T790M mutant (unknown origin) expressed in mouse BAF3 cells assessed as decrease in cell proliferation after 72 hrs by CellTiter-Glo assay; assay type: cell-based
NCI-H3255 = test: Antiproliferative activity against human H3255 cells harboring EGFR L858R mutant after 72 hrs by CellTiter-Glo assay; assay type: functional; conditions: NCI-H3255, 72 h
[10] = target: T1, Epidermal growth factor receptor; test: Inhibition of full length EGFR del19 mutant (unknown origin) expressed in mouse BAF3 cells assessed as decrease in cell proliferation after 72 hrs by CellTiter-Glo assay; assay type: cell-based
[11] = Antiproliferative activity against CHO cells after 72 hrs by CellTiter-Glo assay; assay type: cell-based, Cricetulus griseus; conditions: chinese hamster
NCI-H3122 [12] = test: Antiproliferative activity against human NCI-H3122 cells harboring EML4-fused ALK varian1 after 72 hrs by CellTiter-Glo assay; assay type: functional; conditions: NCI-H3122, 72 h; in short: as §1
[13] = Antiproliferative activity against mouse BAF3 cells after 72 hrs by CellTiter-Glo assay; assay type: cell-based
HCC827 = test: Antiproliferative activity against human HCC827 cells harboring EGFR del19 mutant after 72 hrs by CellTiter-Glo assay; assay type: functional; conditions: HCC827, 72 h
NCI-H1975 [14] = test: Antiproliferative activity against human NCI-H1975 cells harboring EGFR L858R/T790M mutant after 72 hrs by CellTiter-Glo assay; assay type: functional; conditions: NCI-H1975, 72 h; in short: as §1
NCI-H2228 = test: Antiproliferative activity against human NCI-H2228 cells harboring EML4-fused ALK varian3 after 72 hrs by CellTiter-Glo assay; assay type: functional; conditions: NCI-H2228, 72 h

T1 sequence (P00533 whole entry, the tested form may be a part): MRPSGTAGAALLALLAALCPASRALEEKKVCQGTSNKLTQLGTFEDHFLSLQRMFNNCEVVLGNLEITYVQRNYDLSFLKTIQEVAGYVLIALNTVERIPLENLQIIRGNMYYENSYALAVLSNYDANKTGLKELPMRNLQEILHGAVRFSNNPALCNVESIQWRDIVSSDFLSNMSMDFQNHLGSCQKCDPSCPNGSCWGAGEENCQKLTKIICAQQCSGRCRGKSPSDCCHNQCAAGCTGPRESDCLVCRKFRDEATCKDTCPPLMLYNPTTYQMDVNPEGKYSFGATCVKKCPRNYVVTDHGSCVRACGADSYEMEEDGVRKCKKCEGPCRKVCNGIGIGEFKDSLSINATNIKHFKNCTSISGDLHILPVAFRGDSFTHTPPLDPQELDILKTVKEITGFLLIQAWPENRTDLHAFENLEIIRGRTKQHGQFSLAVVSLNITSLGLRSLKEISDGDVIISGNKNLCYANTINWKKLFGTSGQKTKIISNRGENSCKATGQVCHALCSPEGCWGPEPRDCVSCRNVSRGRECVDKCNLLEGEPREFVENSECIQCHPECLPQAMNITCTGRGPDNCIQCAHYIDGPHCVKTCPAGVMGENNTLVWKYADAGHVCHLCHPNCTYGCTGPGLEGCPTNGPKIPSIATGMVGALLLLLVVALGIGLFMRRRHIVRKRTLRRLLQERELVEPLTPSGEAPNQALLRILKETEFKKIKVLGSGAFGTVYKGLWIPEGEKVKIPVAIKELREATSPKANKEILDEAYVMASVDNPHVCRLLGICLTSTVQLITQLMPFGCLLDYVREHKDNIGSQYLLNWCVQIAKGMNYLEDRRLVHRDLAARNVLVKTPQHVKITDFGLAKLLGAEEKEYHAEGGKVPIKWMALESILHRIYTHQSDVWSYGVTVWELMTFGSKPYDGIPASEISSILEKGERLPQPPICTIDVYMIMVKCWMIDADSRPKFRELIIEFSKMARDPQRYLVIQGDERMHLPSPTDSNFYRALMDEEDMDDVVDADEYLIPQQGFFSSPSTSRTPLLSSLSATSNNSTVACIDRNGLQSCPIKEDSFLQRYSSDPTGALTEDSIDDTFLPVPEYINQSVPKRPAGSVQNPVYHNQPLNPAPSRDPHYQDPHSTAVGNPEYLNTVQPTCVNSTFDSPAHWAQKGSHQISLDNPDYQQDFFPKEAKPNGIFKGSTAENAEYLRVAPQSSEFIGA
Chain of Epidermal growth factor receptor (Homo sapiens), P00533 [T790M] (P00533 whole entry T790M, the tested form may be a part): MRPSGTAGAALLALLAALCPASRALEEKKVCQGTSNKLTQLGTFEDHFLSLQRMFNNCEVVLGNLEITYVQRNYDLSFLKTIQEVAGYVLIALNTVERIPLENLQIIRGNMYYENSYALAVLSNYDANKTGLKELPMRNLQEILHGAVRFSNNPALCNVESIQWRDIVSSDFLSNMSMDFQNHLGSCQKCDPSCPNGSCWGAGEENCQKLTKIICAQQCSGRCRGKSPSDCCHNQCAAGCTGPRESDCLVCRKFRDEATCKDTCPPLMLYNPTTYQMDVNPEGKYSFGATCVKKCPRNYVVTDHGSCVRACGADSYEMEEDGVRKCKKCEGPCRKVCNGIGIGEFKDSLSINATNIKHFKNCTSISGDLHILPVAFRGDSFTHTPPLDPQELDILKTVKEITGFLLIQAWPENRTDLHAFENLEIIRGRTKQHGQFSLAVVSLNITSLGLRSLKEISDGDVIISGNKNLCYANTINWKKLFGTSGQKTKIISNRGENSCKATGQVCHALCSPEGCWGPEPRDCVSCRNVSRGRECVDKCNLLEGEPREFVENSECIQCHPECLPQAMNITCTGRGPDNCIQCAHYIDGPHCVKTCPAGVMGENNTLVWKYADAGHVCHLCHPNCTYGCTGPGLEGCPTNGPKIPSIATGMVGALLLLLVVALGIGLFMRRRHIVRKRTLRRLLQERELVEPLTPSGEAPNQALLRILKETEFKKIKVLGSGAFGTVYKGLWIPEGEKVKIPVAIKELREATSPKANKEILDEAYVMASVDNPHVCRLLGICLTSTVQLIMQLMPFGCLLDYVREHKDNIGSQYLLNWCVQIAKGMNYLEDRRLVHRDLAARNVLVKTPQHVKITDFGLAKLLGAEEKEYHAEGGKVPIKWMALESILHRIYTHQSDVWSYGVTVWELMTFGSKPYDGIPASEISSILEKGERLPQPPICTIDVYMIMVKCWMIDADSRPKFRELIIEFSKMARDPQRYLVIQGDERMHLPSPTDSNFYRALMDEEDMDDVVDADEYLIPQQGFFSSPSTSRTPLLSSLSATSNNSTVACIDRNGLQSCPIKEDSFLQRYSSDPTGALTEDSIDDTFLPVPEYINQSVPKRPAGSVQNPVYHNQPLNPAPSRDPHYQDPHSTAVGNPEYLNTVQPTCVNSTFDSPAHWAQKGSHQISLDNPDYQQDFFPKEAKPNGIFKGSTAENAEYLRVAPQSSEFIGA
Chain of Epidermal growth factor receptor (Homo sapiens), P00533 [C797S] (P00533 whole entry C797S, the tested form may be a part): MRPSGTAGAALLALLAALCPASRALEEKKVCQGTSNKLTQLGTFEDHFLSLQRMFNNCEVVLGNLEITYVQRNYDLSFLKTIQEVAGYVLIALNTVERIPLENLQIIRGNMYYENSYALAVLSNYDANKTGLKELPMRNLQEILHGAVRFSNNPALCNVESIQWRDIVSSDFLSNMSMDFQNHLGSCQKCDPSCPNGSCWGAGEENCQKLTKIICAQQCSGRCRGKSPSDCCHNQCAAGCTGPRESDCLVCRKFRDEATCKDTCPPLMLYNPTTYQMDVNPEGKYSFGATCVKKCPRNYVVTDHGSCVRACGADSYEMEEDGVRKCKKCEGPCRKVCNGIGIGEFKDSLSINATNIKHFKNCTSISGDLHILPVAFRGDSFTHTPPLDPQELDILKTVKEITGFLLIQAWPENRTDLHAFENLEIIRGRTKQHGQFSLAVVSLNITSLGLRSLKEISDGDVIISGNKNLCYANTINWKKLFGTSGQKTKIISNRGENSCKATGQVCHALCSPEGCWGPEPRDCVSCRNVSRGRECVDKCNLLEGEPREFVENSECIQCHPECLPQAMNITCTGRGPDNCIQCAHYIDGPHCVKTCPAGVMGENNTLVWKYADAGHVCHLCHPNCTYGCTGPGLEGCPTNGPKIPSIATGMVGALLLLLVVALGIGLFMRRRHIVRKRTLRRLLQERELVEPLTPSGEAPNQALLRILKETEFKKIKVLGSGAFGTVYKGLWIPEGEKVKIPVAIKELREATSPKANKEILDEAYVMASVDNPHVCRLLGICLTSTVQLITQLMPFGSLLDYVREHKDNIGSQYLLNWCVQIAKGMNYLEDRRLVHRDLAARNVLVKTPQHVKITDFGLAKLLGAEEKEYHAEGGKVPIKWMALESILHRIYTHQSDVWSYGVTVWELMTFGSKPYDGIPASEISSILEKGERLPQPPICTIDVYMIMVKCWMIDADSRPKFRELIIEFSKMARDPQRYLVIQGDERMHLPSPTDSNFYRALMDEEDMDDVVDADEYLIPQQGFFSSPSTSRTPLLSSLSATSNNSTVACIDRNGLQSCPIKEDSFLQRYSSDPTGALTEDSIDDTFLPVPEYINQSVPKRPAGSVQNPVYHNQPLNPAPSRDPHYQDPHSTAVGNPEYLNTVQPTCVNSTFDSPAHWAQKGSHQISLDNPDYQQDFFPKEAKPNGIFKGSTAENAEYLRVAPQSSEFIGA
Chain of Epidermal growth factor receptor (Homo sapiens), P00533 [L858R] (P00533 whole entry L858R, the tested form may be a part): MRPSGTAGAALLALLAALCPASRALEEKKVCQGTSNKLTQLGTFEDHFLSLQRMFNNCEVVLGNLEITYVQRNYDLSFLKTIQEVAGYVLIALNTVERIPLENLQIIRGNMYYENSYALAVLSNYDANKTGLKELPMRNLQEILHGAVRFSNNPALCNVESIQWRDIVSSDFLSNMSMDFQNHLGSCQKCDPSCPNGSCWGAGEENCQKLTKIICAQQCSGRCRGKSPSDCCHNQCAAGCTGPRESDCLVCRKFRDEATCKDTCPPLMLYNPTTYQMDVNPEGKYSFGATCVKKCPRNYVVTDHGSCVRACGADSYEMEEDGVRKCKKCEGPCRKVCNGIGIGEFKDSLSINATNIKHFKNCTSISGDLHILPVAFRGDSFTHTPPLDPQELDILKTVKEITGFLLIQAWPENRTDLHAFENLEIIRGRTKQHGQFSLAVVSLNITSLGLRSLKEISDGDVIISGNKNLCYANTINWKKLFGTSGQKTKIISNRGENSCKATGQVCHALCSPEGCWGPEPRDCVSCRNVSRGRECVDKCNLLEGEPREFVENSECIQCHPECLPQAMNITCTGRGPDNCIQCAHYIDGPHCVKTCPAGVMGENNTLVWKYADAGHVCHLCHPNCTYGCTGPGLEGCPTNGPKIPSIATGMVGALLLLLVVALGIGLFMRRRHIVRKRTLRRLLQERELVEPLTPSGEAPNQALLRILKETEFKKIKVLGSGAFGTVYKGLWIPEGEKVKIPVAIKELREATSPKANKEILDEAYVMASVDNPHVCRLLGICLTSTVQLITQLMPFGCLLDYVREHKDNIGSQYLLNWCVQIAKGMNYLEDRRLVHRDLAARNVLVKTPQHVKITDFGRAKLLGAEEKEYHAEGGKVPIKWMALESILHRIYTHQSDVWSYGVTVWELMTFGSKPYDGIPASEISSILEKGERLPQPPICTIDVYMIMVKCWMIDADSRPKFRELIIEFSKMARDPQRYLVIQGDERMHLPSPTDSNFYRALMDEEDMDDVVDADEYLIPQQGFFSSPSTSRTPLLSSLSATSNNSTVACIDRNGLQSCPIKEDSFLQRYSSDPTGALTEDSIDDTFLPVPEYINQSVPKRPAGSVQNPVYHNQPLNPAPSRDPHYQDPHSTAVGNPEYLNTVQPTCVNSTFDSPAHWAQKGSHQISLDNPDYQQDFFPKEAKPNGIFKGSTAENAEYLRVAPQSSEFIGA

| SMILES | GI50 (NCI-H1975 [1]) | GI50 (NCI-H3122 [2]) | also measured |
| --- | --- | --- | --- |
| C=CC(=O)Nc1cc(Nc2ncc(Cl)c(Nc3ccccc3S(=O)(=O)C(C)C)n2)c(OC)cc1N1CCCCC1 | 240 nM | 29 nM | – |
| C=CC(=O)Nc1cc(Nc2ncc(Cl)c(Nc3ccccc3S(=O)(=O)C(C)C)n2)c(OC)cc1N1CCN(C(C)C)CC1 | 25 nM | – | – |
| C=CC(=O)Nc1cc(Nc2ncc(Cl)c(Nc3ccccc3NC(=O)C(C)(C)C)n2)c(OC)cc1N1CCN(C)CC1 | 950 nM | 6500 nM | – |
| C=CC(=O)Nc1cc(Nc2ncc(Cl)c(Nc3ccccc3C(=O)NC)n2)c(OC)cc1N1CCN(C2CCN(C)CC2)CC1 | 120 nM | 18 nM | – |
| C=CC(=O)Nc1cc(Nc2ncc(Cl)c(Nc3ccccc3S(=O)(=O)C(C)C)n2)c(OC)cc1N1CCN(C2CCCCC2)CC1 | 77 nM | – | – |
| C=CC(=O)Nc1cc(Nc2ncc(C)c(Nc3ccccc3S(=O)(=O)C(C)C)n2)c(OC)cc1N1CCC(N2CCN(C)CC2)CC1 | 27 nM | – | – |
| C=CC(=O)Nc1cc(Nc2ncc(Cl)c(Nc3ccccc3S(=O)(=O)C(C)C)n2)c(OC)cc1N1CCN(S(C)(=O)=O)CC1 | 40 nM | – | – |
| CCC(=O)Nc1cc(Nc2ncc(Cl)c(Nc3ccccc3S(=O)(=O)C(C)C)n2)c(OC)cc1N1CCCN(C)CC1 | – | – | GI50 [3]: 290 nM; GI50 [4]: 360 nM; GI50 (PC-9): 340 nM; GI50 (A549): 1200 nM; GI50 [5]: 1700 nM; GI50 (NCI-H1355): 2200 nM; GI50 at 72 h [6]: 1300 nM; GI50 [7]: 370 nM; GI50 [8]: 1500 nM; GI50 (NCI-H2122): 3300 nM; GI50 [9]: 800 nM; GI50 (NCI-H3255): 830 nM; GI50 [10]: 270 nM; GI50 at 72 h [11]: 3600 nM; GI50 (NCI-H3122 [12]): < 0.3 nM; GI50 at 72 h [13]: 7100 nM; GI50 (HCC827): 2600 nM; GI50 (NCI-H1975 [14]): 700 nM; GI50 (NCI-H2228): 100 nM |
| C=CC(=O)Nc1cccc(Oc2nc(Nc3ccc(N4CCN(C)CC4)cc3OC)ncc2Cl)c1 | – | – | GI50 [4]: 890 nM; GI50 (PC-9): 27 nM; GI50 (A549): > 10000 nM; GI50 (NCI-H1355): 5300 nM; GI50 at 72 h [6]: 4400 nM; GI50 (NCI-H2122): 5700 nM; GI50 [9]: 2.1 nM; GI50 (NCI-H3255): 390 nM; GI50 at 72 h [11]: 3900 nM; GI50 (HCC827): 7.4 nM; GI50 (NCI-H1975 [14]): 56 nM |
| C=CC(=O)Nc1cc(Nc2ncc(Cl)c(Nc3c(F)cccc3F)n2)c(OC)cc1N1CCN(C)CC1 | 130 nM | 2900 nM | – |
| COc1cc(N2CCC(N3CCN(C)CC3)CC2)ccc1Nc1ncc(Cl)c(Nc2ccccc2S(=O)(=O)C(C)C)n1 | – | – | GI50 [8]: 560 nM; GI50 [9]: 420 nM |
| C=CC(=O)Nc1cc(Nc2ncc(Cl)c(Nc3ccccc3C#N)n2)c(OC)cc1N1CCN(CC)CC1 | 440 nM | 110 nM | – |
| C=CC(=O)Nc1cc(Nc2ncc(Cl)c(Nc3ccccc3C#N)n2)c(OC)cc1N1CCOCC1 | 1200 nM | 370 nM | – |
| C=CC(=O)Nc1cc(Nc2ncc(Cl)c(N(C)c3cccc(C(F)(F)F)c3)n2)c(OC)cc1N1CCN(C)CC1 | 1800 nM | 3600 nM | – |
| C=CC(=O)Nc1cc(Nc2ncc(Cl)c(Nc3ccccc3C#N)n2)c(OC)cc1N1CCN(C(C)C)CC1 | 430 nM | 110 nM | – |
| C=CC(=O)Nc1cc(Nc2ncc(Cl)c(Nc3ccccc3C(=O)NC)n2)c(OC)cc1N1CCN(C)CC1 | 50 nM | 3.5 nM | – |
| C[C@@H](Oc1cc(-c2cnn(C3CCNCC3)c2)cnc1N)c1c(Cl)ccc(F)c1Cl [CRIZOTINIB] | – | – | GI50 at 72 h [6]: 450 nM; GI50 at 72 h [11]: 3200 nM; GI50 (NCI-H3122 [12]): 37 nM; GI50 at 72 h [13]: 1100 nM |
| C=CC(=O)Nc1cc(Nc2ncc(Cl)c(Nc3ccccc3P(C)(C)=O)n2)c(OC)cc1N1CCC(N2CCCCC2)CC1 | 41 nM | 78 nM | – |
| C=CC(=O)Nc1cc(Nc2ncc(Cl)c(Nc3ccccc3P(C)(C)=O)n2)c(OC)cc1N1CCN(S(C)(=O)=O)CC1 | 890 nM | 800 nM | – |
| C=CC(=O)Nc1cc(Nc2ncc(Cl)c(Nc3ccccc3P(C)(C)=O)n2)c(OC)cc1N1CCN(CC)CC1 | 26 nM | 37 nM | – |

Now from value to molecule, other results behind:

| GI50 (NCI-H1975 [1]) | GI50 (NCI-H3122 [2]) | SMILES | also measured |
| --- | --- | --- | --- |
| 23 nM | – | C=CC(=O)Nc1cc(Nc2ncc(Cl)c(Nc3ccccc3S(=O)(=O)C(C)C)n2)c(OC)cc1N1CCC(N2CCN(C)CC2)CC1 | – |
| 220 nM | 270 nM | C=CC(=O)Nc1cc(Nc2ncc(Cl)c(NCc3cccs3)n2)c(OC)cc1N1CCN(C)CC1 | – |
| 100 nM | 300 nM | C=CC(=O)Nc1cc(Nc2ncc(Cl)c(Nc3ccc(F)c(Cl)c3)n2)c(OC)cc1N1CCN(C)CC1 | – |
| 1200 nM | < 0.3 nM | C=CC(=O)Nc1cc(Nc2ncc(Cl)c(Nc3ccccc3S(=O)(=O)C(C)C)n2)c(OC)cc1N1CCOCC1 | – |
| 220 nM | 140 nM | C=CC(=O)Nc1cc(Nc2ncc(Cl)c(Nc3ccccc3P(C)(C)=O)n2)c(OC)cc1N1CCC(N(C)C)CC1 | – |
| 43 nM | 2 nM | C=CC(=O)Nc1cc(Nc2ncc(C)c(Nc3ccccc3S(=O)(=O)C(C)C)n2)c(OC)cc1N1CCN(CC)CC1 | – |
| 43 nM | 33 nM | C=CC(=O)Nc1cc(Nc2ncc(Cl)c(Nc3ccccc3S(=O)(=O)C(C)C)n2)c(OC)cc1N1CCN(C)CC1 | – |
| 780 nM | 360 nM | C=CC(=O)Nc1cc(Nc2ncc(Cl)c(Nc3ccccc3P(C)(C)=O)n2)c(OC)cc1N1CCOCC1 | – |
| 190 nM | 41 nM | C=CC(=O)Nc1cc(Nc2nccc(Nc3ccccc3S(=O)(=O)C(C)C)n2)c(OC)cc1N1CCN(CC)CC1 | – |
| 31 nM | 11 nM | C=CC(=O)Nc1cc(Nc2ncc(Cl)c(Nc3ccccc3S(=O)(=O)N(C)C)n2)c(OC)cc1N1CCN(C)CC1 | – |
| 7100 nM | 4900 nM | C=CC(=O)Nc1cc(Nc2ncc(Cl)c(Nc3ccccc3S(=O)(=O)C(C)C)n2)ccc1N1CCC(N2CCN(C)CC2)CC1 | – |
| 79 nM | 4.5 nM | C=CC(=O)Nc1cc(Nc2ncc(Cl)c(Nc3ccccc3C(=O)NC)n2)c(OC)cc1N1CCN(C(C)C)CC1 | – |
| 200 nM | 98 nM | C=CC(=O)Nc1cc(Nc2ncc(Cl)c(Nc3ccccc3C#N)n2)c(OC)cc1N1CCC(N2CCN(C)CC2)CC1 | – |
| 250 nM | 12 nM | C=CC(=O)Nc1cc(Nc2ncc(Cl)c(Nc3ccccc3C(=O)NC)n2)c(OC)cc1N1CCN(C(C)=O)CC1 | – |
| 41 nM | – | C=CC(=O)Nc1cc(Nc2ncc(Cl)c(Nc3ccccc3S(=O)(=O)C(C)C)n2)c(OC)cc1N1CCN(CCOC)CC1 | – |
| > 10000 nM | 3200 nM | C=CC(=O)Nc1cc(Nc2ncc(Cl)c(NC3CC3)n2)c(OC)cc1N1CCN(C)CC1 | – |
| 300 nM | < 0.3 nM | C=CC(=O)Nc1cc(Nc2ncc(Cl)c(Nc3ccccc3S(=O)(=O)C(C)C)n2)c(OC(C)C)cc1N1CCN(CC)CC1 | – |
| 260 nM | 770 nM | C=CC(=O)Nc1cc(Nc2ncc(Cl)c(Nc3cccc(C(F)(F)F)c3)n2)c(OC)cc1N1CCN(C)CC1 | – |
